In the library only some 2.4% were active in any assay of this set; here they are far more common.
MT stabilize HCS – stabilizes microtubules in HeLa cells; % tubulin-high responders, % at 10 µM; HeLa tubulin immunostaining HCS, 24 h; share of cells brighter than vehicle mean+2SD; 200,000 tested, 0.83% active; AID 2205;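 active = plate Z-score above 3 for both tubulin-high and condensed-nucleus cell shares, with cell loss under 80%, at 10 µM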;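 also: anti alpha tubulin signal scored within the nucleus-defined area of each cell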
bCat nuc transl – beta-catenin nuclear translocation modulation; HeLa beta-catenin nuclear translocation, immunofluorescence imaging; nuclear translocation activity, % at 5 µM; 190,000 tested, 0.3% active; AID 1665;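 active = nuclear translocation activity above 50% at 5 µM, with a well cell count of 50 or more; inconclusive = wells under 50 cells across six images, flagged as toxic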;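 also: per-cell ratio of nuclear to cytoplasmic median beta-catenin stain intensity; plate controls were DMSO negative control for no effect and GSK-3 inhibitor IX positive control for full effect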
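Test system: human HeLa cell line; Doses: 5 µM primary, 0.02–20 µM confirmation; Incubation: 24 h compound exposure, 37°C; Detection: beta-catenin immunofluorescence imaging with DAPI; Read-out: beta-catenin nuclear/cytoplasmic ratio, % activation.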
HSV replic up – increases HSV replication in cells; 220,000 tested, 0.005% active; maximum fold increase; AID 1956; HSV replication augmentation in cells, fold increase; in the data active = maximum fold increase above about 1.5; inconclusive = no clear call, values can overlap the other calls; tested in PC3 cells
Insulin prom inh – TRM-6 insulin promoter activity inhibition; inhibition, % at 2 µM; TRM-6 cells, insulin promoter-eGFP reporter, imaging; reporter expression induced with tamoxifen; 130,000 tested, 0.9% active;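 active = inhibition above the mean plus 3 SD, with well images judged a real hit on visual review, cut at about 60% in these data, passing the limit was not always enough; inconclusive = inhibition over the cutoff but images rejected on review; inactive = inhibition not above the cutoff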
ROMK primary – human ROMK K+ channel modulation, primary screen; P48048; B-score at 10 µM; 130,000 tested, 2% active; AID 1918; Tet-inducible ROMK, thallium flux fluorescence; actives lie on both sides;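 active = signal ratio slope over the read window, or its plate-corrected B-score, at least 3 SD from the plate mean, either direction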;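 also: B-score of the F/F0 ratio slope over 7 to 12 s after thallium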
Target sequence (P48048 whole entry, looked up): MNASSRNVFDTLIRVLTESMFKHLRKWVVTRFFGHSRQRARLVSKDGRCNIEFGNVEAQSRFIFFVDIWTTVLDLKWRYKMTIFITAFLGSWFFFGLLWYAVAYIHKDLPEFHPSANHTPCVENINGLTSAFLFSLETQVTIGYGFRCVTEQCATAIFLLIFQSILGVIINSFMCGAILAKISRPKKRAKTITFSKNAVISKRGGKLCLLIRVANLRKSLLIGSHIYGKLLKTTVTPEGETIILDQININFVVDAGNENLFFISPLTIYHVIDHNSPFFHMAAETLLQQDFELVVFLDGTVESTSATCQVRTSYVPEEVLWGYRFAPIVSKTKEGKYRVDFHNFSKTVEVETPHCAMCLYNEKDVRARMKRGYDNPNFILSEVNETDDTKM
* = called active by the depositor; i = inactive; ? = inconclusive; . = not tested or not shown.

SMILES | MT stabilize HCS | bCat nuc transl | HSV replic up | Insulin prom inh | ROMK primary
COc1ccccc1N1CCN(C(=O)c2cc(-c3ccc(C)cc3)on2)CC1 | 4 | 2 | i | 28 | -1.4
O=C(COC(=O)CCSc1ccc(Cl)cc1)NCc1ccccc1Cl | 4 | . | i | 67* | 0.55
COc1ccc(OC)c(C2C(C(C)=O)=C(O)C(=O)N2Cc2cccnc2)c1 (stereo unspecified) | 3 | -1 | i | 9 | .
O=C1c2[nH]nc(-c3ccccc3O)c2C(c2cccc(Cl)c2)N1Cc1ccco1 (stereo unspecified) | 17* | -6 | i | . | -1.3
COC(=O)c1ccc(-n2c(C)nc(=O)c(-c3ccccc3)c2C)cc1 | 2 | 1 | i | 72* | .
Nc1ccc(C(=O)n2c3ccccc3c3ccccc32)cc1 | 45* | . | i | -290 | 0.96
COc1ccc(OC)c(S(=O)(=O)N2CCN(c3ccccn3)CC2)c1 | 2 | -2 | i | 74* | .
CNC(=O)Nc1cccc(C(F)(F)F)c1 | 3 | -3 | i | 81* | -0.34
CCCCCNC1=CC(=O)CC(c2ccccc2)C1 (stereo unspecified) | 47* | . | i | 26 | .
C=CCN(CC=C)C(=S)NC(=O)c1ccc(-c2ccccc2)cc1 | 2 | . | i | -30 | 10*
O=C(COC(=O)c1cc2ccccc2oc1=O)Nc1ccc(F)cc1F | . | -3 | i | . | .
Cc1cc2c(cc1C)CSC(c1ccc3ccccc3c1O)SC2 | 0 | -4 | i | 63* | 0.15
CCCn1c(CN(C)Cc2ccccc2)nc2c1c(=O)n(C)c(=O)n2C | 2 | -2 | i | 0 | .
CCCC(c1nnnn1C1CCCCC1)N1CCN(C2CCCC2)CC1 (stereo unspecified) | 5 | 0 | i | . | .
COc1ccc2cc3c(N)nn(C(=O)C4CCC(C(C)(C)C)CC4)c3nc2c1 (stereo unspecified) | 2 | 2 | i | 60* | -0.036
Cc1cccc(C(=O)Nc2nc(C)c(C(=O)Nc3ccc4c(c3)CCC4)s2)c1 | 43* | . | i | 44 | .
CCCS(=O)(=O)c1ccc(COC(=O)c2ccc(NC(C)=O)cc2)cc1 | 2 | 2 | i | 0 | 0.23
C(=C1/CCCC2=C1Nc1ncnn1C2c1ccccc1)/c1ccccc1 (stereo unspecified) | 6 | -1 | i | 73* | .
COc1ccc(N/C=C/C(=O)c2sc(-c3ccccc3)nc2C)cc1 | 52* | . | i | -3 | .
COc1cc2c(cc1OC)C1C(C(=O)Nc3ccccc3N3CCN(C)CC3)c3ccccc3C(=O)N1CC2 (stereo unspecified) | 4 | -6 | i | . | 0.096
CCC(=O)Nc1cc(C)c(NC(=O)C23CC4CC(CC(C4)C2)C3)cn1 | 2 | -1 | i | 76* | -0.21
Cc1ccc(C2=NC3(CCCCC3)NC2=S)cc1 | 2 | 2 | i | 62* | 1
O=C(N/N=C/c1ccc(Br)cc1)c1ccccc1-n1cccc1 | 47* | 12 | i | -6 | .
CCCCCCCNC1=CC(=O)CC(c2ccccc2)C1 (stereo unspecified) | 12* | 16 | i | 30 | .
Cc1ccccc1-n1cnc2cc(NCc3cccs3)ccc21 | 27* | 15 | i | -31 | .
SMILES | MT stabilize HCS | bCat nuc transl | HSV replic up | Insulin prom inh | ROMK primary
COCC(C)NC(=O)NC1(C(F)(F)F)Oc2ccc(Cl)cc2O1 (stereo unspecified) | 5 | 0 | i | 71* | -0.75
COc1cc(C2C(C#N)=C(N)Oc3cc(O)ccc32)cc2c1OCO2 (stereo unspecified) | 16* | 3 | i | -152 | 0.9
COC(=O)CSc1nnc(CNC(=O)c2cc(OC)cc(OC)c2)n1-c1ccc(F)cc1 | 2 | 1 | i | 22 | 0.36
O=C(N/N=C/c1cccc2ccccc12)c1n[nH]c2c1CCCC2 | 31* | 9 | i | -150 | 1.3
Cc1cc(NC(=O)CSc2nnc(-c3ccccc3)c(-c3ccccc3)n2)no1 | 22* | 2 | i | -28 | 0.66
Nc1[nH]n2c(=O)c3c(nc2c1N=Nc1ccc(Cl)cc1)CCCC3 | 21* | 4 | i | -10 | .
CN(Cc1cn(-c2ccccc2)nc1-c1ccc2c(c1)OCO2)Cc1nccn1C | 2 | 0 | i | . | 0.017
CN(C)/C=N/c1c(C#N)cnn1-c1ccccc1 | 3 | 0 | i | . | 0.082
CCOc1ccc(NS(=O)(=O)c2cc(NC(=O)c3cccc(C)c3)ccc2Cl)cc1 | 23* | 12 | i | . | .
O=C(Nc1ccc(S(=O)(=O)N2CCOCC2)cc1)c1cccs1 | 2 | 0 | i | -322 | 0.31
O=C(c1cc(-c2cccs2)nc2ccccc12)N1CCN(c2ccccc2)CC1 | 19* | 25 | i | . | -0.24
COc1ccc(C2=NOC3(CC(=O)N(c4ccc5ccccc5c4)C3=O)C2)c(OC)c1 (stereo unspecified) | 3 | 0 | i | 26 | .
COc1ccccc1NC(=O)c1cnc(Nc2ccccc2OC)c2ccccc12 | 35* | 118* | i | -56 | 0.12
CN(C)c1ccc(/C=N/c2cc(-c3ccccc3)nn2-c2ccccc2)cc1 | 2 | 0 | i | -14 | .
COc1cccc(Cn2c(-c3nonc3N)nc3ccccc32)c1 | 50* | . | i | -76 | .
O=C(CN1CCN(c2ccc(C(F)(F)F)cn2)CC1)NCc1ccc2c(c1)OCO2 | . | -2 | i | . | .
C/C(=N\NC(=O)c1ccccc1O)C1C(=O)c2ccccc2C1=O | 2 | . | i | 48 | 1
O=C(O)CCCC(=O)Nc1ccccc1C(=O)N1CCOCC1 | 3 | -1 | i | . | 0.11
Cc1noc(C)c1CSc1nnc(C)c(=O)[nH]1 | 2 | -2 | i | 78* | .
O=C(N/N=C/C=C/c1ccco1)c1cccnc1 | 3 | -1 | i | 100* | .
CCOc1ccc(S(=O)(=O)NCCC(=O)OCC(=O)Nc2cc(C)on2)cc1 | . | 2 | i | . | .
Cc1ccc(-c2cc(-c3ccc4c(c3)OCO4)c(C#N)c(N)n2)o1 | 59* | 2 | i | 16 | .
Oc1cccc(/C=N/Nc2cccc3cccnc23)c1 | 2 | -3 | i | 57 | -0.12
CCOC(=O)Nc1ccc2c(c1)nc(CN1CCCCC1)n2C | 2 | -3 | i | . | 0.54
O=c1cc(O)sc2ccccc12 | 4 | -1 | i | . | 0.095
SMILES | MT stabilize HCS | bCat nuc transl | HSV replic up | Insulin prom inh | ROMK primary
Cc1cccc(N=Cc2[nH]c3ccc(Br)c(Cl)c3c2O)c1 | 2 | 0 | i | 0 | 0.68
COc1ccc(-c2nc(-c3cccc(C)c3)nc(N3CCN(C)CC3)c2C#N)cc1 | 39* | 21 | i | . | 0.42
CCCCCCn1c(CN2CCN(CCO)CC2)nc2c1c(=O)n(C)c(=O)n2C | 2 | -2 | i | 100* | .
C=CCn1c(-c2cc(-c3ccccc3)sc2N)n[nH]c1=S | . | -3 | i | . | .
COc1cc(C2C(C#N)=C(N)Oc3cc(O)ccc32)cc(OC)c1OC (stereo unspecified) | 21* | . | i | -47 | .
O=C(CSc1nc2ccccc2[nH]1)Nc1c(F)cccc1F | 3 | 0 | i | 89* | .
CC(=O)Nc1cccc(C(=O)Nc2ccccc2N2CCOCC2)c1 | 32* | -4 | i | 32 | -0.061
O=C(Nc1nc2ccccc2s1)C1=NN(c2ccccc2)C(=O)CC1 | 2 | -1 | i | -7 | 0.47
